Assay outcomes from PubChem BioAssay.
Shown is part of a subset that was picked to be rich in hits.
ROMK primary: modulators of human ROMK potassium channel | P48048 | B-score at 10 µM | Tet-inducible ROMK, thallium flux fluorescence; actives lie on both sides | 2% of 130,000 active;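 active means signal ratio slope over the read window, or its plate-corrected B-score, at least 3 SD from the plate mean, either direction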;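 further: B-score of the F/F0 ratio slope over 7 to 12 s after thallium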
Target sequence (P48048 whole entry, looked up): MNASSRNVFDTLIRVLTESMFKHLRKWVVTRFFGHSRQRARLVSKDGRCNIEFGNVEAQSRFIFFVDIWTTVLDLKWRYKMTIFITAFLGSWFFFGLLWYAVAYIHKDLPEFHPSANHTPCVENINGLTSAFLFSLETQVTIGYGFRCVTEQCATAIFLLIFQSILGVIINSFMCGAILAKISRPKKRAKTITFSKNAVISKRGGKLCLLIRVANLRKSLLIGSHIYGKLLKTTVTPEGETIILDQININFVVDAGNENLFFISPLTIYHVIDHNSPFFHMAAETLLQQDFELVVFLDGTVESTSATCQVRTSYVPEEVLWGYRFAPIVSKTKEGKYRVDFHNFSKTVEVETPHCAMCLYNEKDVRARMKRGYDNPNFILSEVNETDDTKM
Pf gametocyte: inhibitors of late stage P. falciparum gametocyte viability; 0.065% of 150,000 active; P. falciparum stage V gametocytes, ATP luminescence, 24 h; inhibition, % at 10.9 µM;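 active means inhibition above the mean plus 3 SD of compounds within the control limits, set per campaign, cut at about 38% in these data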;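 further: 0% = DMSO wells and 100% = medium only without gametocytes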
Biofilm kill mix: mixtures killing C. albicans biofilm. 0.02% of 120,000 active. inhibition, % at 7.6 µM. C. albicans biofilm persisters + clotrimazole, fluorescence viability; primary screen in compound mixtures of four per well;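 further: compounds exposed to preformed 24 h biofilms for 48 h; 0% = untreated biofilm control and 100% = clotrimazole plus chlorhexidine kill blank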
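Test system: C. albicans biofilms. Buffer or medium: RPMI/MOPS medium, pH 7.0. Timing: 48 h compound exposure at 37 °C. Technique: Alamar Blue fluorescence. Evaluation: percent inhibition of biofilm viability.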
ROMK retest: confirmation of human ROMK potassium channel modulators | 54% of 3,000 active | ROMK thallium flux, fluorescence ratio; active compounds read low | normalized thallium flux (F/F0 slope) at 10 µM | shares compounds with ROMK primary;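 active means Flux at 10 µM at least 3 SD below or above vehicle control mean in one or both replicates; inconclusive means no clear call, values can overlap the other calls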
* hit, by the source's call.

CCCCCCCCOC(=O)c1ccc(N)cc1 was read as ROMK primary 0.3, Pf gametocyte -1 and Biofilm kill mix 11.
For C=CCNc1nc(-c2cc3ccccc3o2)cs1 the results were Biofilm kill mix 19.
Nc1c(C(=O)N/N=C/c2ccc(OCc3ccccc3)cc2)cnn1-c1ccccc1 was read as ROMK primary -13*, Pf gametocyte -18, Biofilm kill mix 15 and ROMK retest 0.075.
Screening S=C1NC[C@H](CC2CCCCC2)N1CCc1cccc2ccccc12 returned Pf gametocyte 12 and Biofilm kill mix 14.
CN(CC(=O)Nc1ccc(C(N)=O)cc1)CC(=O)Nc1ccccc1Br was read as ROMK primary 6.1*, Pf gametocyte 0, Biofilm kill mix 17 and ROMK retest 0.075.
`CCOc1ccccc1NC(=O)C(OC(=O)C1CC1)c1ccccc1` (stereo not drawn) gave Pf gametocyte 3 and Biofilm kill mix 16.
CC(=O)OC1CC(c2cc(C(C)(C)C)c(O)c(C(C)(C)C)c2)=NO1 (stereo not drawn) was read as Pf gametocyte 12 and Biofilm kill mix 22.
For O=C(c1ccc([N+](=O)[O-])cc1)N1CCSC1c1ccc(Br)cc1 (stereo not drawn) the results were Pf gametocyte -20 and Biofilm kill mix 6.
Screening CN(Cc1cccnc1)C(=O)CC1C(=O)NCCN1Cc1ccc(-c2ccccc2)cc1 (stereo not drawn) returned ROMK primary -0.44, Pf gametocyte -2 and Biofilm kill mix 0.
`CN(C)C(=O)[C@H]1C[C@H]1[C@@H](O)[C@H](CO)NC(=O)[C@H](Cc1ccccc1)NC(=O)OC(C)(C)C` gave Pf gametocyte -2.
CCOc1c(Br)cc(/C=C2/SC(=O)N(CC(=O)N3CCCC3)C2=O)cc1OC was read as ROMK primary 0.38 and Pf gametocyte -28.
`CCn1c(SC(C)C)nnc1-c1cc(-c2ccccc2)sc1N` gave ROMK primary -2.8*, Pf gametocyte -3, Biofilm kill mix 17 and ROMK retest 0.073.
For O=C(CCl)N(c1ccccc1)c1ccccc1 the results were ROMK primary -5.4*, Pf gametocyte -15, Biofilm kill mix 12 and ROMK retest 0.053*.
CCOc1cccc(-c2nnc3n2N=C(c2cc(OC)ccc2OC)CS3)c1 was read as ROMK primary 3.8*, Pf gametocyte 14 and ROMK retest 0.09.
`CC1(C)Cc2cccc(C(=O)Nc3ccc(F)cc3F)c2O1` gave Pf gametocyte -2 and Biofilm kill mix 22.
For Cc1cc2cc(C=C(C#N)C#N)c(Cl)nc2cc1C the results were ROMK primary -0.39, Pf gametocyte 2 and Biofilm kill mix 5.
For O=C(Nc1ccc(Cl)c([N+](=O)[O-])c1)c1ccc2c(c1)OCCO2 the results were ROMK primary 0.47, Pf gametocyte -11 and Biofilm kill mix 15.
Screening Cc1ccc(O)c(Cn2nnc3ccccc32)c1 returned Pf gametocyte -11.
For COc1ccc(-n2cnc3cc(C(=O)NCCN4CCOCC4)ccc32)cc1 the results were ROMK primary 0.072 and Biofilm kill mix 14.
For N#C/C(=C\c1cccs1)c1nc2ccccc2[nH]1 the results were ROMK primary -0.57, Pf gametocyte 5 and Biofilm kill mix 12.
`Cc1cc(NC(=O)CCC(=O)N(CC(=O)NC2CCCC2)Cc2cccs2)no1` gave ROMK primary 0.15, Pf gametocyte -16 and Biofilm kill mix 22.
`COC(=O)Cc1[nH]c(=S)[nH]c1C(=O)OC` gave ROMK primary 0.061, Pf gametocyte 5 and Biofilm kill mix 10.
`CCOC(=O)c1ccc(NC(=O)c2ccc(C)c(S(=O)(=O)N3CCOCC3)c2)cc1` gave ROMK primary -0.036 and Pf gametocyte 1.
`O=C1C(=O)N(Cc2ccco2)C(c2cccs2)/C1=C(\O)c1cccc([N+](=O)[O-])c1` (stereo not drawn) gave Pf gametocyte -9 and Biofilm kill mix 10.
Screening CCOC(=O)Cc1csc(NC(=O)C(NC(=O)C2CCCCC2)C(C)C)n1 (stereo not drawn) returned ROMK primary -0.024, Pf gametocyte 29 and Biofilm kill mix 21.
Screening CC1(c2nnc(Cc3ccccc3)o2)CC(c2ccccc2Br)=NO1 (stereo not drawn) returned Pf gametocyte -4.
Screening CC(C)(C)OC(=O)NCCc1nnc(SCC(=O)Nc2cccc(Cl)c2)o1 returned Pf gametocyte 12.
`Cc1ccc2c(c1)-c1ncc(C(=O)c3cc(Br)ccc3O)cc1CO2` gave ROMK primary 0.0076, Pf gametocyte -15 and Biofilm kill mix 8.
Screening CCOC(=O)c1cc2cc(OC)ccc2[nH]1 returned ROMK primary -1.2, Pf gametocyte -10 and ROMK retest 0.072.
`CN(C)C(=O)/C(=C\c1ccc(-c2cccc([N+](=O)[O-])c2)o1)NC(=O)c1ccccc1` gave ROMK primary 0.044 and Biofilm kill mix 10.
`NC1=CC(=O)c2cccc3cccc1c23` gave ROMK primary -3.8* and ROMK retest 0.051*.
`Cc1ccc(C)n1-c1ccc(-n2cnnn2)cc1` gave Pf gametocyte -51 and ROMK retest 0.057*.
`N#CC1=C(N)N(c2ccccc2)C(c2cccc([N+](=O)[O-])c2)C1(C#N)C#N` (stereo not drawn) gave Pf gametocyte -29 and ROMK retest 0.037*.
Screening NC(=O)Cn1nc2sc3ccccc3n2c(=O)c1=O returned ROMK primary 0.18, Pf gametocyte -6 and Biofilm kill mix 26.
`CCOc1ccc(C(=O)N/N=C/c2cc([N+](=O)[O-])cs2)cc1` gave Pf gametocyte -22 and Biofilm kill mix 10.
COc1ccc(C(=O)NCCSC2CCCCC2)cc1 was read as ROMK primary -2.2*, Biofilm kill mix 22 and ROMK retest inconclusive.
Screening O=C(CSCc1ccc(F)cc1)NCc1ccc(F)cc1 returned ROMK primary 3*, Pf gametocyte 20, Biofilm kill mix 10 and ROMK retest 0.079.
Screening Cc1cccc(-n2ncc(C#N)c2N)c1 returned Pf gametocyte 1.
Screening N#Cc1cccc(NC(=O)Cn2c3[n+](c4ccc(C(F)(F)F)cc42)CCCCC3)c1 returned ROMK primary -1.2, Pf gametocyte -15 and Biofilm kill mix 12.
Screening Cn1c(=O)c2c(ncn2Cc2cccc(Cl)c2)n(C)c1=O returned ROMK primary -0.92.
`Cc1ccc(CN2CCN(/N=C\C=C\c3ccccc3)CC2)cc1` gave ROMK primary 0.21 and Biofilm kill mix 25.
`CCN1CCCc2cc(CN(CCN3CCOCC3)C(=O)Nc3ccc(C)c(C)c3)ccc21` gave ROMK primary -3.5* and ROMK retest 0.056*.
Screening CCOc1nc2ccccc2cc1C=O returned ROMK primary 5.3*, Pf gametocyte -7, Biofilm kill mix 8 and ROMK retest 0.12*.
